The values below come from PubChem BioAssay.

Test [1] can be described thus: inhibitors of TNFa-induced NFkB p65 translocation, primary screen, imaging, HUVEC, MLSMR starter and 10KST1 sets (AID 438;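 active means inhibition above 20% together with a positive visual image hit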;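 further: compound added about 3h40 before a 20 min TNFalpha stimulation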;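 on inhibition: signal is the nuclear over cytoplasmic p65 intensity ratio per well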). The note with it: HUVEC TNFa-induced p65 nuclear translocation; cell count: measured here: nuclei count (cytotoxicity indicator), at 2.08 µM; inhibition: at 2 µM, stronger effect = higher value, 0% TNFa-plus-vehicle, 100% no-TNFa wells.
A short description of test [2]: inhibitors of mutant huntingtin aggregation, primary screen, imaging, exon1htt(103Q)mCFP cells, high-content imaging (AID 483;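 active means visual image review flags a hit and inhibition of aggregation exceeds 20%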;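 further: compound exposure lasted 3 days before fixation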;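 on nuclei count: percent of the per-plate median nuclei count of sample wells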). The conditions noted are these: exon1htt(103Q)mCFP cell line, aggregate imaging, at 2 µM; inhibition of aggregation: stronger effect = higher value; nuclei count: measured here: cell count, toxicity.
Test [3] in a line: inhibitors of E-selectin induction by TNFa, primary screen, imaging, HUVEC, immunofluorescence, MLSMR starter and 10KST1 sets (AID 487;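 active means visually confirmed hit in the image check and inhibition above 20%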;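 on inhibition: signal is fraction of cell area covered by stained E-selectin grains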;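 on nuclei count: 100% = median nuclei count of all wells on the same plate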). The conditions noted are these: HUVEC TNFalpha-induced E-selectin immunofluorescence imaging, at 2 µM; inhibition: stronger effect = higher value; nuclei count: measured here: cell number, toxicity.
Test [4] has as its target Voltage-gated potassium channel subunit beta-2 (Rattus norvegicus) (UniProt P62483). Description: KvBeta enzyme negative modulators, primary screen, biochemical, NADPH fluorescence (AID 622;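 active means fluorescence slope higher than the sample average by over 3 SD, cut at about -0.22 in these data, passing the limit was not always enough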;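 further: slope of raw intensity against log time taken from 70 to 1610 s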). The conditions noted are these: recombinant KvBeta, 4-cyanobenzaldehyde reduction, at 10 µM, stronger effect = higher value.
For test [5] the target is unchanged. Briefly: KvBeta positive modulators, primary screen, biochemical, NADPH fluorescence (AID 623).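 Further: fluorescence intensity change per second fitted from 20 to 320 s.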 The conditions noted are these: Recombinant KvBeta, NADPH fluorescence decrease slope, 10 min; at 10 µM; stronger effect = lower value.
The target in test [6] is Muscarinic acetylcholine receptor M4 (Homo sapiens) (UniProt P08173). Description: compounds altering M4/GIRK thallium flux, either direction, primary screen, M4 allosteric agonist project, cell-based, HEK293 M4/GIRK, BTC-AM (AID 625;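 active means fluorescence slope after compound addition differing from the mean of all tested samples at 99.7% confidence, mostly higher but some lower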;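 further: thallium influx through GIRK channels coupled to M4 in HEK293 cells with BTC-AM dye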). The note with it: at 10 µM, actives lie on both sides. The method, boiled down: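 assay system = HEK293 cells with M4 receptor and GIRK channels | medium = pH 7.3 thallium assay buffer | doses = 10 µM final, single point | timing = cells overnight at 37 °C, BTC-AM loading 1 h, reads 2 min total | signal = BTC-AM fluorescence, 1 Hz kinetic reads | read-out = post-addition slope, 15–24 s, of baseline-normalized fluorescence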

A short description of test [7]: inhibitors of Sendai virus-induced IRF3 signaling, primary screen, TLR/RLR signaling modifier project, cell-based, Sendai virus stimulus, luciferase, 10K MLSCN set (AID 602276;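 active means inhibition at or above 50% at 10 µM; inactive means inhibition below 50%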;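 further: firefly luciferase from ISG56 promoter only with Renilla not read in this screen; 0% = Sendai virus plus DMSO and 100% = medium plus DMSO without virus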). The note with it: HEK293 RL24 IRF3 luciferase reporter, at 10 µM, stronger effect = higher value. In general terms: Reporter assays use an easily measured gene product as a stand-in for the process of interest.

The nature of test [8]: inhibitors of poly I:C-induced TLR3 signaling, primary screen, cell-based, poly I:C stimulus, luciferase, 10K MLSCN set (AID 602277;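 active means inhibition of the reporter signal at or above 50%; inactive means inhibition below 50%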). The note with it: HEK293-TLR3 RL24 IRF3 luciferase reporter, at 10 µM, stronger effect = higher value.

The source made the active and inactive calls.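 How the source made its calls, unless noted: active means NADPH fluorescence slope more negative than the mean of all samples by about 3 SD, 99.7% confidence; inactive means the rest.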

Sequence of Voltage-gated potassium channel subunit beta-2 (Rattus norvegicus) (P62483 whole entry, looked up): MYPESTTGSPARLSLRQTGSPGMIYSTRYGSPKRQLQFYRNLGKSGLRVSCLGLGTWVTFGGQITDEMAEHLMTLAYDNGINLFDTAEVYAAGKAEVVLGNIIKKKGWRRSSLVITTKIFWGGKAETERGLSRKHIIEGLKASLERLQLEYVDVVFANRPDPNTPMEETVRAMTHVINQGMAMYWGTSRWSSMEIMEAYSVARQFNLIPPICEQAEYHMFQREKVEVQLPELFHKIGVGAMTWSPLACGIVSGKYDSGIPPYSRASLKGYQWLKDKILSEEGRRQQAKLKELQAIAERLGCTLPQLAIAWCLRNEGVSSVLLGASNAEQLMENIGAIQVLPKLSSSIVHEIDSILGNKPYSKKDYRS
Sequence of Muscarinic acetylcholine receptor M4 (Homo sapiens) (P08173 whole entry, looked up): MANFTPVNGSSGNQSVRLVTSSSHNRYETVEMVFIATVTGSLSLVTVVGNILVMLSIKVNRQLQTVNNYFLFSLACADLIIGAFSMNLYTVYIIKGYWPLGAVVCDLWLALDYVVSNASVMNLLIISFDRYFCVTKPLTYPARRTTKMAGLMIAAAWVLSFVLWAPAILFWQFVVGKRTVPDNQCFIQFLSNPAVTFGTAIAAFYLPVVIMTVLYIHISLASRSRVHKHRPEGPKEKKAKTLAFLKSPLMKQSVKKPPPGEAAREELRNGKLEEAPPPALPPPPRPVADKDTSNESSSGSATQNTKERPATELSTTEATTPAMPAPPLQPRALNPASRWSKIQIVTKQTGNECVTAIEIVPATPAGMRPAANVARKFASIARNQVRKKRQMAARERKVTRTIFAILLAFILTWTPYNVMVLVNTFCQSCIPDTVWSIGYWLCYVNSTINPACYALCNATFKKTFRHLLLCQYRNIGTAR

As for `CCC(=O)OC1(C#CCOc2ccc(OC)cc2)CCN(C)CC1`, the cell count in test [1] was 393. Moreover, the inhibition in test [1] is -6.5% (inactive); in test [3], -43.3% (inactive); in test [7], 17.8% (inactive); in test [8], 16% (inactive). For the same molecule, in test [2], the inhibition of aggregation is -20.2% (inactive). Further, the nuclei count in test [2] was found to be 113%; in test [3], 142%. The fluorescence slope in test [4] is -0.61 (inactive); in test [6] it was 0.00292 (inactive). In addition, the NADPH fluorescence slope in test [5] is -2.5e-05 (inactive).

As for `CCOc1nc2ccccc2nc1NS(=O)(=O)c1ccccc1`, the cell count in test [1] amounted to 769. Also, the inhibition is -4.2% (inactive) in test [1], -10% (inactive) in test [3], 15.8% (inactive) in test [7] and 20% (inactive) in test [8]. In test [2], the inhibition of aggregation was 6.9% (inactive). In addition, the nuclei count in test [2] was determined as 126%; in test [3], 132%. Moreover, the results for the fluorescence slope in test [4] and in test [6] were -0.462 (inactive) and 0.00417 (inactive), respectively. Besides, the NADPH fluorescence slope in test [5] was -0.000234 (inactive).

`COc1ccc(-c2cc(C(=O)N3CCN(Cc4ccccc4)CC3)no2)cc1OC`: in test [1], the cell count was 463. The inhibition in test [1] is -23% (inactive); in test [3], -36% (inactive); in test [7], 8.32% (inactive); in test [8], 12.9% (inactive). Also, the inhibition of aggregation in test [2] was -5.8% (inactive). Moreover, the figures for the nuclei count in test [2] and in test [3] were 106% and 112%, respectively. The fluorescence slope in test [4] was -0.318 (inactive); in test [6], 0.00627 (inactive). Besides, the NADPH fluorescence slope in test [5] was -6.6e-05 (inactive).

As for `CC(=O)N1C(=O)C2(C(C#N)=C(N)Oc3cc(C)oc(=O)c32)c2ccccc21` (centres undefined), in test [1], the cell count amounted to 438. Further, the inhibition in test [1] is 3.8% (inactive); in test [3], -54.5% (inactive); in test [7], -9.7% (inactive); in test [8] it was -6.69% (inactive). Further, the inhibition of aggregation in test [2] was -2.1% (inactive). Also, the nuclei count in test [2] was found to be 108%; in test [3], 110%. The fluorescence slope is -0.511 (inactive) in test [4] and 0.00547 (inactive) in test [6]. In addition, the NADPH fluorescence slope in test [5] was -0.00027 (inactive).

In the case of `c1ccc(-c2cn3cccnc3n2)cc1`, in test [1], the cell count was 746. For the same molecule, the inhibition in test [1] is -0.7% (inactive); in test [3], -66.8% (inactive); in test [7], -12.5% (inactive); in test [8], -40.2% (inactive). In addition, the inhibition of aggregation in test [2] is 12.5% (inactive). In addition, the nuclei count in test [2] turned out to be 92.7%; in test [3], 123%. The fluorescence slope in test [4] is -0.0209 (active); in test [6], 0.00503 (inactive). Moreover, the NADPH fluorescence slope in test [5] was -3.7e-06 (inactive).

Regarding `O=C(CCSc1ccccc1)N1CCOCC1`, in test [1], the cell count stood at 339. Besides, the inhibition is 0.4% (inactive) in test [1], -90.9% (inactive) in test [3], -18.7% (inactive) in test [7] and -64.6% (inactive) in test [8]. Moreover, the inhibition of aggregation in test [2] was -7.3% (inactive). For the same molecule, the nuclei count in test [2] amounted to 104%; in test [3], 105%. The fluorescence slope in test [4] was -0.562 (inactive); in test [6], 0.00456 (inactive). In addition, in test [5], the NADPH fluorescence slope is -0.000154 (inactive).

For the molecule `COC(=O)c1ccc(CSc2nc(-c3ccc(OC)cc3)nc3c2c(=O)n(C)c(=O)n3C)o1`, the cell count in test [1] is 487. In addition, the inhibition in test [1] was 8.9% (inactive); in test [3], -5.9% (inactive); in test [7] it was 24% (inactive); in test [8], 30.6% (inactive). Besides, the inhibition of aggregation in test [2] was -0.5% (inactive). For the same molecule, the nuclei count amounted to 89.2% in test [2] and 103% in test [3]. The fluorescence slope is -0.409 (inactive) in test [4] and 0.00884 (inactive) in test [6]. For the same molecule, the NADPH fluorescence slope in test [5] was 0.000102 (inactive).

As to `COc1ccc(CC(=O)NCc2cccs2)cc1`, in test [1], the cell count was 568. The inhibition in test [1] is -20.6% (inactive); in test [3] it was -83.1% (inactive); in test [7] it was 31% (inactive); in test [8], 16.3% (inactive). Besides, in test [2], the inhibition of aggregation is -32.4% (inactive). For the same molecule, the nuclei count in test [2] amounted to 103%; in test [3], 140%. The results for the fluorescence slope in test [4] and in test [6] were -0.399 (inactive) and 0.0067 (inactive), respectively. Further, the NADPH fluorescence slope in test [5] is 0.000126 (inactive).

`COc1cccc(OC)c1C(=O)Nc1ccc(CN2CCCCC2)cc1`: the cell count in test [1] stood at 640. The inhibition in test [1] was -2.4% (inactive); in test [3], -32.5% (inactive); in test [7], 13.4% (inactive); in test [8] it was 23.2% (inactive). Besides, the inhibition of aggregation in test [2] was -16.7% (inactive). The nuclei count in test [2] came to 71.4%; in test [3] it was 98.8%. Besides, the fluorescence slope in test [4] is -0.425 (inactive); in test [6] it was 0.00659 (inactive). The NADPH fluorescence slope in test [5] was -3.1e-06 (inactive).

As to `Cc1ccc(-c2[nH]nc3c2C(c2ccc(OC(=O)N4CCOCC4)cc2)C(C#N)=C(N)O3)cc1` (centres undefined), the cell count in test [1] was 742. Also, the inhibition is 10.8% (inactive) in test [1], -39.7% (inactive) in test [3], 4.48% (inactive) in test [7] and 9.32% (inactive) in test [8]. Moreover, in test [2], the inhibition of aggregation was 0.2% (inactive). Further, the nuclei count in test [2] worked out at 97.7%; in test [3], 104%. Further, the values for the fluorescence slope in test [4] and in test [6] were -0.577 (inactive) and 0.00718 (inactive), respectively. The NADPH fluorescence slope in test [5] was -4.2e-05 (inactive).

With `COCCNC(=O)CSc1nc(-c2ccc(OC)c(OC)c2)cc(C(F)(F)F)n1`, the cell count in test [1] came out at 430. Moreover, the inhibition was 3.4% (inactive) in test [1], -34.3% (inactive) in test [3], 17.7% (inactive) in test [7] and 14.6% (inactive) in test [8]. Further, in test [2], the inhibition of aggregation is -8.2% (inactive). Besides, the nuclei count in test [2] turned out to be 104%; in test [3], 115%. For the same molecule, the fluorescence slope was -0.445 (inactive) in test [4] and 0.00332 (inactive) in test [6]. Besides, the NADPH fluorescence slope in test [5] is -0.000127 (inactive).

With `CCc1ccccc1NC(=O)CSc1nc2n[nH]c(C)c2c(=N)n1-c1ccc(OC)cc1`, the cell count in test [1] stood at 453. Further, the inhibition in test [1] is 17.4% (inactive); in test [3], 41.3% (inactive); in test [7] it was 15.1% (inactive); in test [8], 20.3% (inactive). In addition, the inhibition of aggregation in test [2] was -1.3% (inactive). Besides, the nuclei count in test [2] worked out at 104%; in test [3] it was 103%. Further, the results for the fluorescence slope in test [4] and in test [6] were -0.47 (inactive) and 0.00766 (inactive), respectively. The NADPH fluorescence slope in test [5] is -4.8e-05 (inactive).

On to `O=S(=O)(NCc1ccco1)c1cccc2cccnc12`, for which, in test [1], the cell count was 336. For the same molecule, the inhibition in test [1] is 0% (inactive); in test [3], -65.9% (inactive); in test [7], 13.3% (inactive); in test [8], 13% (inactive). Further, the inhibition of aggregation in test [2] was -18.3% (inactive). The values for the nuclei count in test [2] and in test [3] were 111% and 103%, respectively. Moreover, the fluorescence slope in test [4] was -0.551 (inactive); in test [6], 0.00492 (inactive). Further, the NADPH fluorescence slope in test [5] is -1.2e-05 (inactive).

`CC(=O)N1CCC2(CC1)CC(=O)c1cc(OCC(=O)NCc3ccco3)ccc1O2`: in test [1], the cell count came out at 376. In addition, the inhibition in test [1] is 6.6% (inactive); in test [3], -143% (inactive); in test [7], -7.82% (inactive); in test [8], 2.06% (inactive). Further, the inhibition of aggregation in test [2] was -16.2% (inactive). For the same molecule, the figures for the nuclei count in test [2] and in test [3] were 113% and 97.8%, respectively. In addition, the fluorescence slope in test [4] is -0.253 (inactive); in test [6], 0.00743 (inactive). Besides, in test [5], the NADPH fluorescence slope was 1.5e-05 (inactive).

Broadly, the inhibition is the relative decrease from the control value, in per cent.
